Experimental findings from ChEMBL document CHEMBL1130174, “Pyrrolidine-3-carboxylic acids as endothelin antagonists. 2. Sulfonamide-based ETA/ETB mixed antagonists” (J Med Chem, 1997) are described below.

Square brackets hold non-standard residues; d marks the D form. Peptide text beside a SMILES is read from it. * marks the point of attachment. Piperazinyl(4-Ph) = c1ccc(N2CCN(*)CC2)cc1; dGly(2-thienyl) = N[C@@H](C(=O)O)c1cccs1

The Cmax is the peak of the concentration-time curve. Broadly, the AUC is concentration integrated over time. The term bioavailability denotes the share of a dose that reaches the circulation, judged against a reference dose that is usually intravenous. By half-life is commonly meant how long it takes for the measured level to halve. As a reminder, the IC50 is the concentration needed to halve the response being measured. A word on the Ki: it is a dissociation constant, usually derived from enzyme kinetics or from competition with a known ligand.

Data set [1] is described as follows: Maximum drug concentration is determined after oral dosing in rats. Conditions: rat, in vivo. The format is ADME, organism-based. The arrangement: route oral.
The test system of another data set is Rattus norvegicus. The experiment in a line: (§1) Total drug exposure is determined after oral dosing in rats. The format is ADME, organism-based. Details: concentration or dose not given beside the values. As to conditions: in vivo.
The nature of data set [2]: Oral bioavailability in rat. The format is ADME, organism-based. Conditions: in vivo.
Data set [3] can be described thus: Half-life is obtained after intravenous dosing of rats. The format is ADME, organism-based. As to conditions: rat, in vivo.
Data set [4] can be described thus: Half-life is obtained after oral dosing of rats. The format is ADME, organism-based. Conditions: rat, in vivo.
The target in data set [5] is T1, Endothelin receptor type B (Sus scrofa, UniProt P35463).
T1 sequence (P35463 whole entry): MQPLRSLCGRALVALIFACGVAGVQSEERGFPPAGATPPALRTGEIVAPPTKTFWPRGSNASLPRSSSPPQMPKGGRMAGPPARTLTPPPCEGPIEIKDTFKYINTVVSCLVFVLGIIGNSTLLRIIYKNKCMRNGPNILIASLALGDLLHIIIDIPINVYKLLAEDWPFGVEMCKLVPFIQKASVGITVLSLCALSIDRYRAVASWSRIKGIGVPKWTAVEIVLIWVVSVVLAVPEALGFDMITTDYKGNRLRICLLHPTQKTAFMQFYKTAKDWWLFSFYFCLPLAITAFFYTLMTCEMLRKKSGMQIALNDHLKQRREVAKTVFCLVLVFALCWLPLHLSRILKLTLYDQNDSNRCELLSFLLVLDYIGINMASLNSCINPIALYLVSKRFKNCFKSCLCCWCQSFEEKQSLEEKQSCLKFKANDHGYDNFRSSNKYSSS
Kind of data set: Ability to displace endothelin ([125I]ET-3) from endothelin B receptor derived from cerebellar tissue of porcine.

The target of data set [6] is T2, Endothelin receptor type B (Homo sapiens, UniProt P24530).
T2 sequence (P24530 whole entry): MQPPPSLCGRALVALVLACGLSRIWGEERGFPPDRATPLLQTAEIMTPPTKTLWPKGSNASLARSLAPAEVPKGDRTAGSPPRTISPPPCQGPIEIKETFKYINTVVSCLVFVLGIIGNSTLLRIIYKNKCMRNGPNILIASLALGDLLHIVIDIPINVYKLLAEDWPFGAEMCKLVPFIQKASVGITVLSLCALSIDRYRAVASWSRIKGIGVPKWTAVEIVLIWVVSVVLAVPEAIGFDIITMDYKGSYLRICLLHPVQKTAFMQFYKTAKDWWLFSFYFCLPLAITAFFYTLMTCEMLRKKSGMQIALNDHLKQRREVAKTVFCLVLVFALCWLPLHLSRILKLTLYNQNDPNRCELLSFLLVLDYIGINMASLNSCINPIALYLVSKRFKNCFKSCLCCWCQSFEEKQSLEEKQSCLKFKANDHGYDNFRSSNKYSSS
The experiment in a line: Binding assay performed using human Endothelin B receptor (hETB) expressed in chinese hamster ovary cells(CHO). The format is cell-based.

Data set [7] deals with T2, Endothelin receptor type B. Kind of data set: Ability to block the ET-1-induced hydrolysis of inositol phosphate in Endothelin B receptor of chinese hamster ovary(CHO) cells. The format is functional.
Data set [8] has as its target T2, Endothelin receptor type B. The experiment in a line: Ability to displace endothelin ([125I]ET1) from human Endothelin B receptor.
The target of data set [9] is T3, Endothelin-1 receptor (Homo sapiens, UniProt P25101).
T3 sequence (P25101 whole entry): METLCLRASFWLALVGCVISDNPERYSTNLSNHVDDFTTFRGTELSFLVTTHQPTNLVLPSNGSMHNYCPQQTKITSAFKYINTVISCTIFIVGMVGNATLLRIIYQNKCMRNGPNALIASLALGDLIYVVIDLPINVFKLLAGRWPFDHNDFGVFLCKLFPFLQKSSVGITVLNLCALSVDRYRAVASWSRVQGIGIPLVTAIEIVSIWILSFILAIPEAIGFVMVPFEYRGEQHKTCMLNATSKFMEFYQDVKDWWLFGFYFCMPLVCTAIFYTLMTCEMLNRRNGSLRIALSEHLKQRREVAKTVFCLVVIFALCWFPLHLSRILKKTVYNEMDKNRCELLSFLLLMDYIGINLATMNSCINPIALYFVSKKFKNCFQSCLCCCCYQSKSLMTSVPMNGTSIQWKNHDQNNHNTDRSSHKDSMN
The experiment in a line: Ability to displace endothelin ([125I]ET1) from human Endothelin A receptor. Summed up:
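Membranes from CHO cells stably transfected with human ETA, prepared at 4 °C and stored at -80 °C. Buffer: 20 mM Tris pH 7.4, 100 mM NaCl, 10 mM MgCl2, 0.2% BSA, protease inhibitors. Bound ligand separated by glass-fibre filtration. Nonspecific binding with 1 µM unlabeled ET-1. IC50 is the mean of at least two determinations.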

Data set [10] in a line: Ratio of endothelin A receptor and endothelin B receptor.
Data set [11] can be described thus: as §1. The format is ADME, organism-based. The arrangement: concentration or dose not given beside the values. Conditions: rat, in vivo.
For data set [12], the target named is T4, Endothelin-1 receptor (Rattus norvegicus, UniProt P26684).
T4 sequence (P26684 whole entry): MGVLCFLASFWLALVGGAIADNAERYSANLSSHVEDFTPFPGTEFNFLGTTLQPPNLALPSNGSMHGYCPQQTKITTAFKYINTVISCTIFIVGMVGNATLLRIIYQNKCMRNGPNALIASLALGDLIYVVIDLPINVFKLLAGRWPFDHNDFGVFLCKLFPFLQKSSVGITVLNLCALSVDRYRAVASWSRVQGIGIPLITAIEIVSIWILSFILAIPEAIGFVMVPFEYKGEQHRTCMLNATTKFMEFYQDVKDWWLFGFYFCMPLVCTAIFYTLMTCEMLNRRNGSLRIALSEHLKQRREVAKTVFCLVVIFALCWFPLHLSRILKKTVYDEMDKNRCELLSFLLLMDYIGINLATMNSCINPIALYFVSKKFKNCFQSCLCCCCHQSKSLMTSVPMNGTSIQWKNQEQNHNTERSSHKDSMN
The experiment in a line: Ability to displace endothelin ([125I]ET1) from endothelin A receptor derived from MMQ cells of rodent. The format is cell-based, Rodentia sp.

Data set [13] addresses T3, Endothelin-1 receptor. The experiment in a line: Binding assay performed using human Endothelin A receptor (hETA) expressed in chinese hamster ovary cells(CHO). The format is cell-based.

With `CCCN(CCN1C[C@H](c2ccc3c(c2)OCO3)[C@@H](C(=O)O)[C@@H]1c1ccc(OC)c(F)c1)S(=O)(=O)CCCC(F)(F)F` (stereo in doubt; 15e), the highest level in data set [1] (Cmax) was 1200 ng/mL. Besides, the AUC in the data set on Rattus norvegicus came out at 4300 ng·h/mL. This molecule also came in with a bioavailability in data set [2] of 25%. The half-life in [3] was 4.3 h; in data set [4] it was 8.9 h. Further, the IC50 was 0.32 nM in [5], 0.2 nM in [6] and 1.46 nM in data set [7].
In turn, `CCCCCS(=O)(=O)N(CCC)CCN1C[C@H](c2ccc3c(c2)OCO3)[C@@H](C(=O)O)[C@@H]1c1ccc(OC)c(F)c1` (stereo in doubt; 15b) returned a peak concentration (Cmax) in data set [1] of 2400 ng/mL. Moreover, the AUC in the data set on Rattus norvegicus is 11200 ng·h/mL. This molecule returned a bioavailability in data set [2] of 54%. Also, the half-life in data set [3] was 5 h; in data set [4], 8.1 h. Further, the results for the IC50 in data set [5], in data set [6] and in data set [7] were 0.29 nM, 0.28 nM and 1.28 nM, respectively.
Consider `CCCOc1ccc2c(c1)[C@@H](c1ccc(OC)cc1OCC(=O)O)[C@H](C(=O)O)[C@H]2c1ccc2c(c1)OCO2` [SB-209670], for which the Ki was 18 nM in data set [8] and 0.2 nM on Endothelin-1 receptor [9]. The Ratio in data set [10] was found to be 90.
As for `CCCCS(=O)(=O)N(CCC)CCN1C[C@H](c2ccc3c(c2)OCO3)[C@@H](C(=O)O)[C@@H]1c1ccc(OC)c(F)c1` (stereo in doubt; 15a), the concentration in data set [1] peaked (Cmax) at 1100 ng/mL. The exposure (AUC) in [11] is 3700 ng·h/mL. Further, the bioavailability in data set [2] was found to be 31%. The half-life in [3] was 6.9 h; in [4] it was 7.3 h. Further, the IC50 stood at 0.32 nM in [5], 0.47 nM in data set [6] and 0.6 nM in [7].
As to `CCCc1cc(C(=O)O)ccc1OC(C(=O)NS(=O)(=O)c1ccc(C(C)C)cc1)c1ccc2c(c1)OCO2` [L-754142], in data set [2], the bioavailability turned out to be 60%. Also, in [3], the half-life was 2 h. Moreover, the 50% inhibitory concentration (IC50) was determined as 4.4 nM in data set [8] and 0.26 nM on Endothelin-1 receptor [9]. Also, the Ratio in [10] was 17.
Molecule `CC(C)C[C@@H]1NC(=O)[C@@H](c2cccs2)NC(=O)[C@H](CC(=O)O)NC(=O)[C@H](CC(=O)N2CCN(c3ccccc3)CC2)NC(=O)[C@@H](CC(=O)O)NC(=O)[C@@H](Cc2c[nH]c3ccccc23)NC1=O` (cyclo(D(Piperazinyl(4-Ph))D[dGly(2-thienyl)]L[dW][dD])) gave a half-life in data set [3] of 0.5 h. For the same molecule, the IC50 in [8] was found to be 130 nM; at Endothelin-1 receptor [9], 0.24 nM. In addition, the Ratio in [10] was determined as 540.
In [1], `CCCCCCS(=O)(=O)N(CCC)CCN1C[C@H](c2ccc3c(c2)OCO3)[C@@H](C(=O)O)[C@@H]1c1ccc(OC)c(F)c1` (stereo in doubt; 15c) yielded a peak concentration (Cmax) of 700 ng/mL. This molecule also yielded an AUC with Rattus norvegicus of 2800 ng·h/mL. In data set [2], this molecule displayed a bioavailability of 40%. Also, the half-life was 3.3 h in [3] and 6.4 h in [4]. Moreover, the concentration for half-maximal inhibition (IC50) in [5] was 0.34 nM; in [6], 0.48 nM; in data set [7], 1.12 nM.
Regarding `CCCOc1ccc2c(c1)[C@@H](c1ccc(OC)cc1OCCO)[C@H](C(=O)O)[C@H]2c1ccc2c(c1)OCO2`, the bioavailability in [2] came to 60%. The molecule further gave a half-life in data set [3] of 2 h. For the same molecule, the Ki in data set [8] came to 110 nM; on Endothelin-1 receptor [9], 1.1 nM. Moreover, the Ratio in data set [10] turned out to be 100.
`CCCN(CCN1C[C@H](c2ccc3c(c2)OCO3)[C@@H](C(=O)O)[C@@H]1c1ccc(OC)c(F)c1)S(=O)(=O)CCCCl` (stereo in doubt; 15d): in data set [1], the Cmax worked out at 400 ng/mL. Further, in the data set with Rattus norvegicus, the AUC was determined as 2200 ng·h/mL. This molecule showed a bioavailability in data set [2] of 25%. Also, the half-life in data set [3] was 14 h; in [4], 9.6 h. In addition, the IC50 came out at 0.2 nM in data set [5]; 0.094 nM on Endothelin-1 receptor [12]; 0.14 nM in data set [6]; 0.83 nM in [7]; 0.07 nM on Endothelin-1 receptor [13].
